Only some compounds are listed: those with a hit (about 4.6% of all), similar ones and a draw of the others.
GPR7 antagonist = GPR7 receptor antagonists, primary screen, cell-based, fluorescence, single concentration; Neuropeptides B/W receptor type 1 (Homo sapiens), P48145; GPR7-expressing cells, fluorescence antagonist assay; inhibition, % at 4.4 µM; 1.1% of 290,000 active; AID 1861, 2009; in the data active = inhibition above about 16%, passing the limit was not always enough;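 note: cells stimulated with the agonist NPW; 0% = agonist with vehicle and 100% = vehicle without agonist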
Target sequence (P48145 whole entry, looked up): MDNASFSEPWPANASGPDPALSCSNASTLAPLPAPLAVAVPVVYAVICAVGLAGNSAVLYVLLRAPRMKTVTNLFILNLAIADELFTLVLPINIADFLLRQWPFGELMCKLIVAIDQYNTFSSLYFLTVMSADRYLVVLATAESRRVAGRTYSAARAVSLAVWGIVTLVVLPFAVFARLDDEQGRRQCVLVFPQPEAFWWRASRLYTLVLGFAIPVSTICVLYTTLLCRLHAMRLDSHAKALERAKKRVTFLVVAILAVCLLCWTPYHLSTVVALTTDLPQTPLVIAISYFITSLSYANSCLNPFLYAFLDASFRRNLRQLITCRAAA
OX1R antag-1 = antagonists of human orexin 1 receptor (OX1R); Orexin/Hypocretin receptor type 1 (Homo sapiens), O43613; OX1R-expressing cells, FRET antagonist read-out; inhibition, % at 6.6 µM; 1.8% of 330,000 active; AID 485270, 2010; in the data active = inhibition mostly above about 38%, no sharp cut-off; inactive = mostly below about 40%;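 note: 0% = agonist challenge alone and 100% = reference antagonist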
TAAR1 ag = human TAAR1 agonists, primary screen, Fluo-8 calcium fluorescence, CHO RD-HGA16 cells; vehicle wells 0%, saturating PEA agonist 100%; activation, % at 3 µM; 0.99% of 360,000 active;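 active = activation above the mean activation of all test compounds in the run plus 3 SD, cut at about 38% in these data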
Target sequence (Q96RJ0 whole entry, looked up): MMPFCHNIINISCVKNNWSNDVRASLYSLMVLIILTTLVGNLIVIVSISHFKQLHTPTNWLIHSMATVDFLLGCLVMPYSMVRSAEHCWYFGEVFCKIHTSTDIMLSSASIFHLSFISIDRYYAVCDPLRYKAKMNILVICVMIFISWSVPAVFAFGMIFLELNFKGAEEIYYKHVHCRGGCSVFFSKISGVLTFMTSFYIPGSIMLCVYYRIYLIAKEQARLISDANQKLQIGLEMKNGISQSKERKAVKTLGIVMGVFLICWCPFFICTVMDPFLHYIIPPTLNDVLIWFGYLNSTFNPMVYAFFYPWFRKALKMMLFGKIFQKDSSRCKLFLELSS
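System: CHO-derived RD-HGA16 cells with stable Gα16 and human TAAR1 / Times: 17-24 h plating, Fluo-8 75 min 37 °C, 30 min RT / Technique: calcium-sensitive Fluo-8 signal, excitation 470-495, emission 515-575 nm / Measure: % activation relative to PEA EC100 response / Benchmarks: DMSO and PEA EC100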
OX1R antag-2 = OX1R (HCRTR1) antagonists, primary screen, fluorescence, CHO/OX1R cells, Fluo-8 calcium, orexin A; Orexin/Hypocretin receptor type 1 (Homo sapiens), O43613; Fluo-8 calcium fluorescence; inhibition, % at 5 µM; 0.43% of 330,000 active; AID 434989, 2010;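 active = inhibition above its plate's threshold, mean inhibition of all tested compounds on the plate plus 3 SD, cut at about 37% in these data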;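 note: 0% = orexin A challenge wells and 100% = SB-334867-A antagonist wells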
CHO parental Ca = ATP-evoked calcium signal inhibitors, parental CHO, primary screen, counter-screen for OX1R antagonist project, cell-based, fluorescence, Fluo-8 calcium dye. AID 463079, 2010. parental CHO-K1, ATP-induced calcium, Fluo-8 fluorescence. inhibition, % at 5.6 µM. 0.63% of 330,000 active;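 active = inhibition above that plate's mean sample inhibition plus 3 SD, cut at about 26% in these data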;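 note: 0% = ATP-challenged DMSO wells and 100% = DMSO wells without ATP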
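Material – parental CHO cells · Reagent – ATP stimulus · Compound – single nominal dose of 5.6 µM per compound · Detection – Fluo-8 fluorescence · Read-out basis – percent inhibition of calcium signal · Controls – ATP-challenged DMSO wells low, unchallenged DMSO wells high · Repeats – no replicates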
TAAR1 antagonist = human TAAR1 antagonists, primary screen, Fluo-8 calcium fluorescence, CHO RD-HGA16 cells; 1.5% of 360,000 active; inhibition, % at 3 µM; antagonist; AID 624466, 2012;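 active = inhibition above a per-plate cutoff, the mean inhibition of test compounds on that plate plus 3 SD, cut at about 49% in these data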;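 note: 0% = DMSO plus EC80 beta-PEA response and 100% = DMSO alone without agonist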
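Assay system: RD-HGA16 CHO cells with stable hTAAR1 and Gα16 / Reagent: EC80 β-phenethylamine stimulus / Doses: 3 µM, single point / Timing: dye loading 75 min at 37 °C, then 30 min room temperature / Measured by: Fluo-8 intracellular calcium dye fluorescence, real-time kinetic reads / Controls: vehicle wells and EC80 agonist wells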
Active calls of the source: *; · = no result given.

SMILES	GPR7 antagonist	OX1R antag-1	TAAR1 ag	OX1R antag-2	CHO parental Ca	TAAR1 antagonist
O=C(Nc1ccccc1)c1cc(C2CCCCN2C(=O)c2ccccc2)on1 (stereo not drawn)	·	·	2.0	·	·	-5.1
CCOc1ccc(NC(=NCc2ccc3c(c2)OCO3)SC2CC(=O)N(c3ccc(C(=O)O)cc3)C2=O)cc1 (stereo not drawn)	-7.0	26.7	7.4	51.1*	37.5*	-9.0
Cc1ccc(S(=O)(=O)N2CCN(C(=O)c3ccc(COc4ccccc4)o3)CC2)cc1	·	12.3	2.4	-9.9	-26.6	7.4
Cc1ccc[n+](CC(=O)Nc2cc(C(F)(F)F)ccc2Cl)c1	-2.1	20.6	13.1	4.8	7.3	0.4
CCC(=O)Nc1cccc(C2=NOC3(C2)C[C@H](C(N)=O)N(C(=O)Cc2ccc([N+](=O)[O-])cc2)C3)c1 (stereo partly drawn)	·	22.2	7.3	2.4	0.4	-6.9
COc1ccccc1NC(=O)Nc1nc(CC(=O)NC2CCCC2)cs1	·	16.6	6.7	-28.4	-11.2	-5.6
Cc1ccc(/C=C/c2nnc(-c3cccs3)o2)cc1	2.0	41.9*	-4.4	-9.8	-28.1	-31.4
CC1=NN(c2ccccc2)C(=O)/C1=C\C=C1\N(C)c2ccccc2C1(C)C	25.4	33.1	54.0*	49.9*	23.6	19.1
CN1CCN(C(=O)c2cc([N+](=O)[O-])cc([N+](=O)[O-])c2)CC1	-7.2	62.9*	1.5	-12.4	10.2	-7.6
O=C(N/C(=C\c1ccc([N+](=O)[O-])cc1)C(=O)N1CCOCC1)c1ccccc1	-15.2	21.5	6.4	-10.0	-19.1	-8.4
COc1ccc(C(C(=O)NC2CCCC2)N(C(=O)c2ccco2)c2ccccc2OC)cc1 (stereo not drawn)	-3.4	27.3	0.7	-18.9	-33.7	-17.9
COc1cccc(CN2CCN(Cc3cccc(Oc4ccccc4)c3)CC2)c1OC	-7.2	9.0	15.3	-40.0	-24.4	-16.0
FC(F)Oc1ccc(C2=Nn3c(nnc3-c3ccccc3Cl)SC2)cc1OCC1CC1	·	13.4	2.3	-10.0	-21.8	5.4
COC(=O)C1=C(C)N(Cc2ccc(C(F)(F)F)cc2)C(=NCc2ccc(OC)cc2)NC1c1ccccc1C(F)(F)F (stereo not drawn)	·	·	13.6	·	·	-15.4
CCCCCCNC(=O)C(C#N)c1nc2ccccc2nc1N1CCCC1 (stereo not drawn)	-11.9	23.5	4.0	-10.5	21.5	51.0*
COc1cc(/C=N\NC(=O)c2ccc(Cn3nc([N+](=O)[O-])c(Cl)c3C)o2)ccc1O	15.9	16.7	11.7	-0.9	-0.8	49.5*
O=C(Nc1ccc2nc3n(c(=O)c2c1)CCCC3)c1cc([N+](=O)[O-])ccc1F	12.8	52.4*	·	-4.4	8.3	·
CC(C)(C)NS(=O)(=O)c1ccc(NC(=S)NC(=O)C2CCC2)cc1	11.2	30.9	4.9	2.4	10.4	-0.5
c1coc(-c2nc3ccccc3nc2-c2ccco2)c1	-1.7	43.0*	0.5	-3.3	-23.2	-2.7
CC(C(=O)Nc1cccnc1)C1Sc2ccccc2NC1=O (stereo not drawn)	-10.8	11.2	0.9	-8.1	-9.0	2.3
Fc1ccc(F)c(NC(=S)NCCc2ccccc2)c1	-3.6	38.0	3.3	-7.3	10.8	7.9
Cc1ccc(S(=O)(=O)Nc2ccccc2C(=O)Nc2nc(-c3ccc(F)cc3)cs2)cc1	17.6	67.1*	4.0	52.2*	26.2	74.9*
CCN(CC)C(=O)COc1ccc(-c2nnc(Nc3ccc(OC)c(C(=O)NC)c3)c3ccccc23)cc1	18.9*	8.0	-1.2	-35.4	-24.2	-9.6
COc1ccc(CCNC(=O)CCN2C(=O)c3cccc4cccc(c34)C2=O)cc1OC	-13.7	7.3	1.9	5.2	-3.6	6.8
CCCc1nnc2n1N=C(c1ccc([N+](=O)[O-])cc1)CS2	-12.3	45.3*	5.7	-21.5	9.7	-28.5
SMILES	GPR7 antagonist	OX1R antag-1	TAAR1 ag	OX1R antag-2	CHO parental Ca	TAAR1 antagonist
O=C1C(Cl)=C(Nc2ccc3cn[nH]c3c2)C(=O)c2ccccc21	40.7*	53.8*	-4.2	58.7*	63.8*	62.1*
N#CC1=C2SCC(O)(c3ccccc3)N2C(=O)CC1c1ccccc1 (stereo not drawn)	16.9*	16.2	10.8	-1.7	-20.4	25.3
COc1ccccc1NC(=O)CSc1nc2ccccc2c(=O)n1C	18.1	48.3*	6.2	20.9	49.8*	30.9
COc1cccc(CNc2cccc3cccnc23)c1O	-6.6	54.4*	9.5	-17.2	13.3	6.0
Cc1cc(OCCCCCNCCO)cc(C)c1Cl	19.1*	2.7	11.4	3.1	-2.6	4.3
CC(C)(C)OC(=O)NCCCCCNC(=O)c1nc[nH]c1C(=O)N1CCN(c2ccccc2)CC1	·	8.4	20.6	-6.0	-11.7	49.7*
CN(C(=O)COC(=O)C12CC3CC(CC(Cl)(C3)C1)C2)C1(C#N)CCCCC1	·	3.3	21.3	-3.4	-13.8	11.1
CCOCCn1ccc2c(OCC(=O)Nc3ccccc3OC)cccc2c1=O	·	13.7	10.4	-23.0	-1.4	58.3*
COC(=O)CSc1nc(-c2ccccc2)nc2ccc(F)cc12	-5.5	16.9	8.8	-32.8	-20.1	-7.5
CCN(CC(=O)Nc1ccccc1C(F)(F)F)C(=O)c1ccc(-n2nc(C)c(CCC(=O)OC)c2C)cc1	·	·	16.2	·	·	3.9
Cc1cc(C)n2nc(C(=O)OCC(=O)NNC(=O)c3ccc(Cl)cc3)nc2n1	·	16.1	0.1	-10.8	0.1	4.0
CCN(CC)c1ncc(C#N)c(N)n1	-0.6	1.4	3.3	-16.6	-1.7	-9.8
CCN(CC)c1nc(C=Cc2ccc(N(C)C)cc2)c2nccnc2n1	·	·	61.3*	·	·	61.7*
Nc1[nH]c2cc([N+](=O)[O-])ccc2c1-c1ccccn1	9.3	16.8	19.2	51.2*	36.6*	69.4*
COc1ccc(CC(=O)Nc2cccc(-c3nnc(-c4cccc(C)c4)o3)c2)cc1OC	-8.5	110.2*	22.4	88.6*	94.3*	78.4*
CC(C)(C)OC(=O)NCCc1n[nH]c(=S)o1	-8.3	8.7	0.2	-8.8	4.1	-22.9
O=C(CN1C(=O)NC(c2ccccc2)(c2ccccc2)C1=O)NCc1ccc(F)cc1	·	40.5*	8.7	21.4	-20.9	-4.7
COc1ccc(Cl)cc1C(=O)NNC(=S)NC(=O)c1cc(-c2ccc(Cl)cc2)nc2ccccc12	-2.6	18.5	37.5*	-4.9	-1.7	16.0

From PubChem
